Measurements as given in ChEMBL document CHEMBL4609990, “Design and synthesis of cyanamides as potent and selective N-acylethanolamine acid amidase inhibitors” (Bioorg Med Chem, 2020).

Assays:
[1] = target: T1, N-acylethanolamine-hydrolyzing acid amidase (Homo sapiens, UniProt Q02083); test: Inhibition of activated human NAAA using fluorogenic PAMCA and N-4-methylcoumarin as substrate incubated for 90 mins by fluorescence based assay
T1 sequence (Q02083 whole entry): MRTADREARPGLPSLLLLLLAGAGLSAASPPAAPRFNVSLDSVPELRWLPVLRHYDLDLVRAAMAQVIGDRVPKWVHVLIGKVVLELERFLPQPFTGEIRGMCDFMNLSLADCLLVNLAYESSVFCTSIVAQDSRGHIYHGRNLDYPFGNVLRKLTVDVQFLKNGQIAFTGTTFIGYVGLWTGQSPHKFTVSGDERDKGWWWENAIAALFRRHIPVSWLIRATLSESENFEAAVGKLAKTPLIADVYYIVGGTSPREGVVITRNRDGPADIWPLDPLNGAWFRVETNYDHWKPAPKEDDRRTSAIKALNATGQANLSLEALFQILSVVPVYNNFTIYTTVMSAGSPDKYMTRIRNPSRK
Outline: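 Purified activated hNAAA (final 0.25 µg/mL) in 100 mM citrate-phosphate pH 4.5, 3 mM DTT, 0.1% Triton X-100, 0.05% BSA, 150 mM NaCl; compound in DMSO preincubated 90 min at room temperature. PAMCA added (final 5 µM), reaction at 37 °C for 90 min, fluorescence ex 360/em 460 nm read every 10 min. RFU converted to AMC via AMC standard curve. IC50 from eight concentrations, triplicate.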

[2] = target: T2, Fatty-acid amide hydrolase 1 (Homo sapiens) (UniProt O00519); test: Inhibition of recombinant human FAAH expressed in Escherichia coli at 1 uM using fluorogenic AAMCA as substrate by fluorimetric assay relative to control
T2 sequence (whole entry): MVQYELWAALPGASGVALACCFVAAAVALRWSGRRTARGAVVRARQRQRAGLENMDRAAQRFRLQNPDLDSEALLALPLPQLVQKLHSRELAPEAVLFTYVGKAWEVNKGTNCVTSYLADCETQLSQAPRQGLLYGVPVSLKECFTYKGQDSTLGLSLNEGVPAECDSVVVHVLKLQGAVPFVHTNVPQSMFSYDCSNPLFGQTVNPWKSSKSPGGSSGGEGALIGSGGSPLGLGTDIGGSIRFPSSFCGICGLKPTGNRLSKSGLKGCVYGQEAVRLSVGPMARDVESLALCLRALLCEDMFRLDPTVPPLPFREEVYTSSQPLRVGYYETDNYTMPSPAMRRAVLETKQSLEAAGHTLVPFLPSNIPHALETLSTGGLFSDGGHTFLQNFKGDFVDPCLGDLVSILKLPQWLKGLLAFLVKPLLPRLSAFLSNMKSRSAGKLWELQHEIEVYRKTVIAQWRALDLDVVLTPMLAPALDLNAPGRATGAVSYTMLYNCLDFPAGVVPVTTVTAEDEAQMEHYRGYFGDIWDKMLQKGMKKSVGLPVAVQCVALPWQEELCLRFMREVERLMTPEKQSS
Outline: (§1)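 Human recombinant FAAH expressed in E. coli and purified; fluorometric assay with arachidonoyl 7-amino-4-methylcoumarin amide (AAMCA) as substrate; IC50 by curve fitting, or percent inhibition at 1 µM.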

[3] = target: T3, Monoglyceride lipase (Homo sapiens) (UniProt Q99685); test: Inhibition of recombinant human hexaHis-tagged MGL expressed in Escherichia coli BL21 (DE3) at 1 uM using fluorogenic AHMMCE as substrate preincubated for 1 hr followed by substrate addition by fluorimetric assay relative to control
T3 sequence (whole entry): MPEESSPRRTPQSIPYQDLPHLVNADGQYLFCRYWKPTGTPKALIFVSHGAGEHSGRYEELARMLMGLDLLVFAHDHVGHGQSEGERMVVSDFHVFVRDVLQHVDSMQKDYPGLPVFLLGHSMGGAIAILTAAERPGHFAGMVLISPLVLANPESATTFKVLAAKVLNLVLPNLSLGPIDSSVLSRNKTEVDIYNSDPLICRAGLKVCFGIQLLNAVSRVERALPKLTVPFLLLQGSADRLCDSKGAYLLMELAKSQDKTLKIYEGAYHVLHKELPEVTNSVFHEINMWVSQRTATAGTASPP
Outline: (§2)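 Human recombinant MGL expressed in E. coli and purified; fluorometric assay using arachidonoyl 7-hydroxy-6-methoxy-4-methylcoumarin ester (AHMMCE) as substrate; IC50 by curve fitting, or percent inhibition at 1 µM.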

[4] = Half life in human plasma by HPLC analysis
[5] = target: T4, Fatty-acid amide hydrolase 1 (Homo sapiens, UniProt O00519); test: Inhibition of recombinant human FAAH expressed in Escherichia coli using fluorogenic AAMCA as substrate by fluorimetric assay; outline: as §1
T4 sequence (O00519 whole entry): T2 sequence (whole entry)

[6] = target: T5, N-acylethanolamine-hydrolyzing acid amidase (Homo sapiens) (UniProt Q02083); test: Irreversible inhibition of activated human NAAA assessed as ratio of Kinact/Ki using fluorogenic PAMCA and N-4-methylcoumarin as substrate
T5 sequence (whole entry): T1 sequence (Q02083 whole entry)

Homo sapiens [7] = species: Homo sapiens; test: Selectivity index, ratio of IC50 for human hexaHis-tagged MGL expressed in Escherichia coli BL21 (DE3) using fluorogenic AHMMCE as substrate preincubated for 1 hr followed by substrate addition by fluorimetric assay to IC50 human NAAA using fluorogenic PAMCA and N-4-methylcoumarin as substrate incubated for 90 mins by fluorescence based assay
Homo sapiens [8] = species: Homo sapiens; test: Selectivity index, ratio of IC50 for full length human ABHD6 using AHMMCE as substrate preincubated for 1 hr followed by substrate addition by fluorimetric assay to IC50 human NAAA using fluorogenic PAMCA and N-4-methylcoumarin as substrate incubated for 90 mins by fluorescence based assay
Homo sapiens [9] = species: Homo sapiens; test: Selectivity index, ratio of IC50 for human Cathepsin K using […] as substrate preincubated with enzyme for 90 mins followed by substrate addition by fluorimetry analysis to IC50 human NAAA using fluorogenic PAMCA and N-4-methylcoumarin as substrate incubated for 90 mins by fluorescence based assay
Cathepsin K = target: T6, Cathepsin K (Homo sapiens, UniProt P43235); test: Inhibition of recombinant human Cathepsin K using Z-Phe-Arg-AMC as substrate preincubated with enzyme for 120 mins followed by substrate addition by fluorimetry analysis
T6 sequence (P43235 whole entry): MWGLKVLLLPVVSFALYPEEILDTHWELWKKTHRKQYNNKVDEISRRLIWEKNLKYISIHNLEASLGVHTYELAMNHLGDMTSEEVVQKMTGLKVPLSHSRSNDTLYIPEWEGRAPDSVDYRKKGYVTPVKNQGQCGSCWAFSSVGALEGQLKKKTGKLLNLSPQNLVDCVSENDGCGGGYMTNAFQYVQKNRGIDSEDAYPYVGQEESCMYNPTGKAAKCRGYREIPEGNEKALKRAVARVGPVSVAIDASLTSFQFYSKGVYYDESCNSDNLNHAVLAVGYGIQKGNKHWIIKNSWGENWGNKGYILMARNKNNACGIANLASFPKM

[10] = Half life in human liver microsomes at 1 uM in presence of NADPH by LC-MS/MS
Monoglyceride lipase = target: T7, Monoglyceride lipase (Homo sapiens, UniProt Q99685); test: Inhibition of recombinant human hexaHis-tagged MGL expressed in Escherichia coli BL21 (DE3) using fluorogenic AHMMCE as substrate preincubated for 1 hr followed by substrate addition by fluorimetric assay; outline: as §2
T7 sequence (Q99685 whole entry): T3 sequence (whole entry)

Homo sapiens [11] = species: Homo sapiens; test: Selectivity index, ratio of IC50 for recombinant human FAAH expressed in Escherichia coli using fluorogenic AAMCA as substrate by fluorimetric assay to IC50 human NAAA using fluorogenic PAMCA and N-4-methylcoumarin as substrate incubated for 90 mins by fluorescence based assay
[12] = Half life in rat liver microsomes at 1 uM in presence of NADPH by LC-MS/MS; settings: microsomes
[13] = Half life in artificial gastric fluid by HPLC analysis; format: physicochemical
Outline: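 Compound at 200 μM incubated in artificial gastric juice; reaction quenched with acetonitrile and samples analysed by HPLC to estimate half-life (min).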

Compound: COc1ncccc1-c1ccc(COC2CN(C#N)C2)cc1
- IC50 [1]: 5.8 nM

Compound: N#CN1CC(OCc2ccc(-c3ccc4c(c3)OCCO4)cc2)(c2ccccc2)C1
- inhibition [2]: 99%
- IC50 [1]: 6.1 nM
- inhibition [3]: 13.5%

Compound: COc1ccc(-c2ccc(COC3(C4CC4)CN(C#N)C3)c(F)c2)cc1F
- IC50 [1]: 0.35 nM
- half-life [4]: 2.12 h
- IC50 [5]: 1 nM

Compound: COc1cccc(-c2ccc(COC3CN(C#N)C3)cc2)c1OC
- IC50 [1]: 0.88 nM
- Ratio [6]: 8.4 ×10⁶ /M/s

Compound: COc1cccc(-c2ccc(S(=O)(=O)NC3(C)CN(C#N)C3)cc2)c1
- IC50 [1]: 3.2 nM
- Ratio IC50 (Homo sapiens [7]): > 100
- Ratio IC50 (Homo sapiens [8]): > 100
- half-life [4]: 3.68 h
- inhibition [3]: 19%
- Ratio IC50 (Homo sapiens [9]): > 100
- IC50 [5]: 17.8 nM

Compound: N#CN1CC(OCc2ccc(Oc3ccccc3)cc2Br)C1
- IC50 [1]: 1.03 nM

Compound: N#CN1CC[C@@H](OCc2ccc(-c3ccccc3)cc2)C1
- IC50 [1]: 26.4 nM

Compound: N#CN1CC(CNS(=O)(=O)c2ccccc2)C1
- IC50 (Cathepsin K): 50 nM

Compound: COc1cccc(-c2ccc(COC3CN(C#N)C3)c(OC)c2)c1
- IC50 [1]: 2.8 nM

Compound: N#CN1CC(OCc2ccc(-c3cccnc3)cc2)C1
- IC50 [1]: 12 nM

Compound: N#CN1CC(COCc2ccc(-c3ccccc3)cc2)C1
- IC50 [1]: 3.4 nM
- Ratio [6]: 3.04 ×10⁶ /M/s

Compound: N#CN1CC(OCc2ccc(Oc3ccccc3)cc2-c2ccccc2)C1
- IC50 [1]: 8.5 nM

Compound: COc1ccncc1-c1ccc(COC2CN(C#N)C2)cc1
- IC50 [1]: 40 nM

Compound: CN(Cc1ccc(-c2ccccc2)cc1)C1CN(C#N)C1
- IC50 [1]: 20.8 nM
- half-life at 1 µM ([10]; liver microsomes): 0.188 h

Compound: Cn1nccc1-c1ccc(C(OC2CN(C#N)C2)c2ccccc2)cc1 (stereo not drawn)
- IC50 [1]: 74.7 nM

Compound: N#CN1CC(OCc2ccc(-c3cccc(OCc4ccccc4)c3)cc2)C1
- IC50 [1]: 1.4 nM

Compound: N#CN1CC(OCc2ccc(Oc3ccccc3)cc2)C1
- IC50 [1]: 1.1 nM
- Ratio [6]: 1.33 ×10⁶ /M/s

Compound: COc1cccc(-c2ccc(COC3(C)CN(C#N)C3)cc2)c1
- IC50 (Monoglyceride lipase): 1060 nM
- IC50 [1]: 1.8 nM
- Ratio IC50 (Homo sapiens [7]): 500
- Ratio IC50 (Homo sapiens [11]): 0.2
- Ratio IC50 (Homo sapiens [9]): 50
- IC50 [5]: 0.36 nM

Compound: COc1ccc(-c2ccc3c(c2)CN(C2CN(C#N)C2)C3)cc1F
- half-life at 1 µM [12]: 4.4 min
- IC50 [1]: 1.6 nM
- half-life at 1 µM ([10]; microsomes): 0.245 h

Compound: COc1ccccc1-c1cc(Oc2ccccc2)ccc1COC1CN(C#N)C1
- IC50 [1]: 23.7 nM

Compound: COc1cccc(-c2ccc(COC3CN(C#N)C3)c(F)c2)c1
- IC50 [1]: 0.47 nM
- half-life [13]: 4.52 h
